High-throughput results from PubChem.
Rows were chosen to be rich in hits. Some 0.85% of all compounds tested hit in one or more screens of this group.
OXTR potentiate – potentiates the human oxytocin receptor response; activation, % at 3 µM; CHO-OTR cells, Fluo-8 calcium fluorescence, potentiator mode; 0% = oxytocin EC15, 100% = EC100; hit rate 0.061% among 320,000; AID 2445;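 active means activation above that plate's cutoff, the mean activation of tested compounds plus 3 SD, cut at about 6.6% in these data, passing the limit was not always enough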;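 further: 100% uses oxytocin at 75 nM as the full agonist control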
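Assay system: CHO cell line stably expressing human OTR. Reagent: EC15 oxytocin agonist. Dosing: single dose, 3.0 µM nominal final compound concentration. Timing: compound 6 min at room temperature before oxytocin, 100 s read. Signal: kinetic Fluo-8 calcium fluorescence. Controls: oxytocin EC15 low and EC100 high.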
TRPN1 ag – agonists of zebrafish TRPN1 channel; AID 1424; activation, % at 3 µM; hit rate 0.18% among 220,000; HEK293 zebrafish TRPN1-YFP, Fluo-8 calcium fluorescence; 100% = response to 87 µM carbachol;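 active means activation above its plate's cutoff, the mean activation of test wells on that plate plus 3 SD, cut at about 19% in these data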;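 further: 0% = DMSO alone and 100% = 87 µM carbachol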
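Material – zebrafish TRPN1-YFP in HEK293 cells · Doses – 3 µM single point · Schedule – dye 1 h 37 °C plus 30 min RT · Signal – Fluo-8 calcium fluorescence, excitation 470-495 nm, emission 515-575 nm · Read-out – % activation versus carbachol response · Control set – carbachol high, DMSO low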
OXTR ag – activates the human oxytocin receptor; P30559; CHO-OTR cells, Fluo-8 calcium fluorescence; normalized: DMSO 0%, oxytocin 100%; activation, % at 3 µM; hit rate 0.32% among 320,000; AID 2435;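 active means activation above the mean of all tested compounds plus 3 SD, cutoff set per screening run, cut at about 20% in these data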;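 further: peak over basal fluorescence ratio from a 100 s FLIPR kinetic read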
CRFBP-R2 agonist – CRF-BP/CRF-R2 complex agonism | HEK293 CRF-R2/CRF-BP, calcium dye fluorescence (FLIPR); percent of saturating CRF peptide response | activation, % at 13.2 µM | hit rate 0.46% among 350,000;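 active means activation of at least 50%, plus an integration ratio under a set limit after plate pattern correction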;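 further: plate controls were neutral control wells without compound for no effect and CRF at EC100 for full effect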
V1R ag counter – counter-screen for oxytocin receptor agonists: human V1a receptor agonists | activation, % at 3 µM | AID 2797 | CHO-V1R cells, Fluo-8 calcium fluorescence, agonist mode; 0% DMSO, 100% 3 nM vasopressin | P37288 | hit rate 0.25% among 320,000;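 active means activation above the mean activation of all tested compounds plus 3 SD, per screening run, cut at about 20% in these data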;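 further: signal is peak over basal fluorescence ratio across a 100 second FLIPR read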
Target sequence (P37288 whole entry, looked up): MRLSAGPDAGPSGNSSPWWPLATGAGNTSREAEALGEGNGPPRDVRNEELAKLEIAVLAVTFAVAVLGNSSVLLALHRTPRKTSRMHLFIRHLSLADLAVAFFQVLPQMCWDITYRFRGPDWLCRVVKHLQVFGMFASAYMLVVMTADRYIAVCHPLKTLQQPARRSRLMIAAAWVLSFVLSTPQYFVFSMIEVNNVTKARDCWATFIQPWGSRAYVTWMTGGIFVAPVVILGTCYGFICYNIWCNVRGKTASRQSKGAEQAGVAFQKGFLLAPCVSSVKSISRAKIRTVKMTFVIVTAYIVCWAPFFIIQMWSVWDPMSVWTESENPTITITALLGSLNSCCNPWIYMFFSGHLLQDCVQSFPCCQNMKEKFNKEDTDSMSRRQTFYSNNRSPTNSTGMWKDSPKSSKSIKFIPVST
TRPML3 agonist – activates the human TRPML3 channel. Q8TDD5. HEK293 TRPML3-YFP, Fluo-8 calcium fluorescence; 100% = the carbachol control signal. activation, % at 3 µM. hit rate 0.29% among 220,000. AID 1448;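 active means activation above its plate's cutoff, the mean activation of the plate's test wells plus 3 SD, cut at about 12% in these data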;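 further: 0% = DMSO only wells and 100% = carbachol wells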
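Test system: TRPML3-YFP stable HEK293 cells. Doses: single point at 3 µM. Incubation: dye loading 1 h 37 °C then 30 min ambient, 125 s read. Signal: Fluo-8 calcium dye fluorescence, ex 470-495, em 515-575 nm. Measure: percent activation from peak-to-basal fluorescence ratio, scaled between DMSO and carbachol.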
Numbers without * were called inactive; . = no result shown.

SMILES | OXTR potentiate | TRPN1 ag | OXTR ag | CRFBP-R2 agonist | V1R ag counter | TRPML3 agonist
CN(C)c1ccc(C(=O)/C=C/c2ccc(Br)cc2)cc1 | -8.9 | -0.1 | -0.9 | 0.9 | 0.0 | 0.3
Cc1ccc(O)c(NC(=S)NC(=O)Cc2ccc(Cl)cc2)c1 | -23.9 | . | 73.3* | 178.7* | 78.5* | .
CC1(C)CC[C@]2(C(=O)n3ccnc3)CC[C@]3(C)[C@H](C(=O)C=C4[C@@]5(C)C=C(C#N)C(=O)C(C)(C)[C@@H]5CC[C@]43C)[C@@H]2C1 | . | . | . | 121.5* | . | .
OC(c1cc(-c2cccc(Cl)c2)nc2ccccc12)C1CCCCN1 (configuration not stated) | . | . | . | 8.1 | . | .
CCCCC(=O)NC(=S)NNC(=O)CCc1ccccc1 | -1.2 | 4.4 | 0.6 | 70.9* | 0.2 | 1.4
CC(=O)NN1C(=O)/C(=C\c2ccc(O)cc2)SC1=S | -2.8 | 4.3 | 7.6 | 47.9 | 4.7 | 3.0
CCN(CC)S(=O)(=O)c1ccc(N2CCOCC2)c(NS(=O)(=O)c2ccc(Cl)s2)c1 | . | . | . | -1.2 | . | .
COc1ccc(CCNS(=O)(=O)CCNC(=O)c2ccc(OC)cc2)cc1 | -9.2 | . | 0.6 | -0.3 | 0.1 | .
COc1ccc(CN2C(=O)C(CC(=O)NCc3ccco3)CC(C(=O)N(C(C)C)C(C)C)=C2C)cc1 (configuration not stated) | . | . | . | -2.5 | . | .
CC(C)(C)C(=O)Nc1cc(NC(=O)C(C)(C)C)cc(C(=O)Nc2cc(C(=O)O)cc(C(=O)O)c2)c1 | 0.7 | 1.5 | -0.1 | 1.0 | 0.8 | -0.2
CN(C)c1nc(N)c2nccnc2n1 | . | . | . | 0.7 | . | .
Cc1ccc([N+](=O)[O-])cc1NC(=O)Nc1cccc(F)c1 | . | 23.9* | . | 12.4 | . | 10.7
CC(C)(C)N=Cc1c(O)ccc2oc3c(c12)CCCC3 | -3.4 | . | 0.2 | 51.2* | 0.7 | .
O=C(c1ccc([N+](=O)[O-])cc1)N(Cc1ccc(Cl)cc1)N1C(=O)CCCC1=O | -1.6 | 27.3* | -1.0 | 157.2* | 0.4 | 86.8*
CC(=O)Nc1cccc(C(=O)/C=C/c2ccc(N(C)C)cc2)c1 | -19.4 | 43.8* | 194.5* | 195.8* | 132.2* | 20.0*
Cc1ccc2cccc(S(=O)(=O)N3CCCc4ccccc43)c2n1 | -15.8 | 4.6 | 3.9 | 87.5* | 2.4 | 2.5
CN(C)c1ccc(/C=C/c2nc3ccccc3c(=O)n2-c2ccc(C(=O)O)cc2)cc1 | -26.5 | . | 77.3* | 22.1 | 82.4* | .
C#CCOCCOCCOCCNc1nc(N2CCN(C(=O)[C@H](CC(N)=O)n3cc([C@@H](N)C(C)C)nn3)CC2)nc(N2CCN(C(=O)[C@H](CC(N)=O)n3cc([C@@H](N)C(C)C)nn3)CC2)n1 | 3.5 | . | 1.0 | -2.4 | 1.6 | .
CCN(CC)c1ccc2c(c1)oc(=O)c1c(Cl)cc(=O)oc12 | -12.9 | -0.1 | 8.3 | 222.9* | 6.7 | 1.1
Cc1cccc(NC(=O)COC(=O)CCc2c[nH]c3ccccc23)c1C | -9.6 | . | 2.9 | 0.3 | 6.5 | .
Cn1c(=O)c2c(nc(N3CCN(c4ccc([N+](=O)[O-])cc4)CC3)n2C)n(C)c1=O | 1.7 | 0.7 | 0.2 | -0.5 | -0.5 | 0.9
O=C(Cc1ccc(NC(=O)C2CCN(C(=O)C3CCC3)CC2)cc1)Nc1cccc(C(=O)N2CCCC2)c1 | . | . | . | -2.2 | . | .
CN(C)c1ccc(C=NN2C(=O)CSC2=S)c(Cl)c1 | . | . | . | 50.2* | . | .
COc1cc(/C=C/C(=O)OCC(=O)Nc2ccc([N+](=O)[O-])cc2)ccc1O | -8.4 | 12.6 | 21.4* | 26.0 | 30.0* | 5.1
CN(CCC#N)C(=O)COC(=O)C1c2ccccc2Oc2ccccc21 | -1.6 | . | 2.4 | -1.0 | 1.4 | .
SMILES | OXTR potentiate | TRPN1 ag | OXTR ag | CRFBP-R2 agonist | V1R ag counter | TRPML3 agonist
O=C(O)c1ccccc1C(=O)Nc1cccc([N+](=O)[O-])c1 | 3.7 | -1.6 | 1.9 | 1.8 | -0.1 | 1.2
Clc1ccc(-c2nnc3sc(-c4ccc(Br)o4)nn23)cc1 | -11.7 | -0.2 | 4.5 | 52.5* | 6.3 | 0.6
CC(C)C(=O)N1CCN(c2ccccc2NC(=S)NC(=O)Cc2ccccc2)CC1 | -7.3 | . | -1.1 | 1.6 | -0.5 | .
O=C(NCCC1=CCCCC1)C1CCN(S(=O)(=O)c2ccccc2C(F)(F)F)CC1 | -12.1 | . | 3.7 | 0.8 | 7.8 | .
O=C(Nc1cccc(Cl)c1)Nc1csc([N+](=O)[O-])c1 | -7.7 | 19.0* | 16.6 | 25.3 | 7.8 | 11.6*
COc1cc(NC(=O)NCC2CCN(Cc3ccccc3C)CC2)cc(OC)c1OC | . | . | . | 2.2 | . | .
CCCCCCc1cc2cc(C(=O)Nc3ccccc3OC)c(=O)oc2cc1O | -4.0 | 1.6 | -1.0 | 102.0* | 0.6 | 1.4
CN1CCC(N(C)S(=O)(=O)c2ccc(NC(=O)COc3cccc(C(F)(F)F)c3)cc2)CC1 | -3.3 | . | 4.7 | 0.3 | 3.4 | .
C[n+]1cc(C(=O)N2CCCCC2)ccc1/C=C/c1c[nH]c2ccccc12 | -7.7 | 4.4 | 7.1 | 79.0* | 4.5 | 3.8
CCCN(C(=O)CSCc1ccc(Cl)cc1)c1c(N)n(Cc2ccccc2)c(=O)[nH]c1=O | -0.9 | . | -1.2 | -1.5 | -0.5 | .
CCc1ccc(NC(=O)C(CC)c2ccccc2)cc1 (configuration not stated) | -7.8 | 18.8 | 27.1* | 59.5* | 35.0* | 11.3
N#C/C(=C\c1ccc(N2CCOCC2)o1)C(=O)NCC1CCCO1 (configuration not stated) | 3.4 | 3.5 | 5.3 | 45.2 | 5.4 | 3.6
N#CC(C#N)=C1C=CC=CN1/C(=C\c1ccco1)C(=O)c1ccc(Cl)cc1 | -1.3 | 1.6 | 2.2 | 60.6* | 1.9 | 0.6
CCOC(=O)c1cc(OCC)c2c(ccc3ccccc32)n1 | . | . | . | -2.7 | . | .
CCN(CC)c1ccc(/C=C/c2cccc[n+]2C)c(OC)c1 | -5.6 | . | 14.9 | 54.9* | 11.4 | .
Cc1ccc(OCC(=O)c2c(N)n(C)c(=O)n(C)c2=O)c([N+](=O)[O-])n1 | -5.4 | . | -0.4 | 0.1 | 0.7 | .
CCN(CC)c1ccc(C=C2C(=O)OC3(CCCCC3)OC2=O)cc1 | -7.5 | 3.0 | 0.5 | 32.4 | 0.8 | 2.0
O=C(Nc1nnc(-c2ccccc2Cl)o1)c1ccc(S(=O)(=O)N2CCCCCC2)cc1 | -3.8 | -0.6 | -1.1 | 54.0* | -0.7 | 0.0
CCC1CCCCN1S(=O)(=O)c1ccc(NC(=O)c2nc(S(C)(=O)=O)ncc2Cl)cc1 (configuration not stated) | -6.6 | . | -2.3 | 14.7 | -1.0 | .
O=C(CNC(=O)c1ccccc1Cl)NCC(c1cccs1)N1CCOCC1 (configuration not stated) | 1.5 | . | 0.5 | -1.5 | 0.6 | .
CN(/N=C/c1cccc(Br)c1)C1=NS(=O)(=O)c2ccccc21 | . | . | . | 0.6 | . | .
O=C1/C(=C\c2ccc(O)cc2)SC(=S)N1/N=C/c1ccc(O)cc1 | -10.4 | 21.4* | 23.6* | 36.9 | 21.9* | 7.0
Fc1ccc(C2CCNCC2COc2ccc3c(c2)OCO3)cc1 (configuration not stated) | -8.4 | . | 11.8 | -0.1 | 3.3 | .
